Legend:
[1] = folding enthalpy; higher = less favourable; fluorescence melt of hairpins on a sequencing array, two-state fit; settings: sodium 0.088 M
How it was run: (§1)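 With Cy3 and quencher oligos annealed, library hairpins on a sequenced MiSeq flow cell were imaged for Cy3 fluorescence in 50 mM Na-HEPES pH 8.0, 25 mM NaCl, in 2.5 °C steps up to 60 °C. Melting temperature and folding enthalpy were derived from bootstrapped two-state fits of signals normalised to pre-quench Cy3 and to control constructs. Four replicates were combined by inverse variance, with fitted temperatures raised by 9.35 °C to match UV melts.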

[2] = melting temperature; fluorescence melt of hairpins on a sequencing array, two-state fit, raised by 9.35 °C to match UV melts; settings: sodium 0.088 M
How it was run: as §1

GAGCGCCGAAAGGCACTC (((.(((....))).)))
folding enthalpy [1]: -84.7 kJ/mol
Tm [2]: 56.4 °C

GCAATGGCGAAAGCCTGC (((..(((....))))))
folding enthalpy [1]: -59 kJ/mol
Tm [2]: 50.5 °C

GATCGCGAAAGCGGTATC ((((((....)))..)))
folding enthalpy [1]: -45.8 kJ/mol
Tm [2]: 39 °C

GGAACGAAAGTTCC (((((....)))))
folding enthalpy [1]: -139 kJ/mol
Tm [2]: 64.3 °C

GTCCAAGGAAACTTGAAC ((.((((....)))).))
folding enthalpy [1]: -70.6 kJ/mol
Tm [2]: 29.2 °C

GGAGCAGCGAAAGCTTCC (((..(((....))))))
folding enthalpy [1]: -57.8 kJ/mol
Tm [2]: 30.8 °C

GTGGCCACGAAAGTGCAC (((..(((....))))))
folding enthalpy [1]: -52.1 kJ/mol
Tm [2]: 38.1 °C

GGATCTGGAAACAGGTTC (.(.(((....))).).)
folding enthalpy [1]: -59.2 kJ/mol
Tm [2]: 30.5 °C

GTGACCGAAAGGTTTCAC ((((((....)))..)))
folding enthalpy [1]: -54.9 kJ/mol
Tm [2]: 34.8 °C

CTACCGAAAGGTAG (((((....)))))
folding enthalpy [1]: -96.9 kJ/mol
Tm [2]: 57.9 °C

GATCCTTGCCAGGATC ((((((....))))))
folding enthalpy [1]: -130 kJ/mol
Tm [2]: 51.5 °C

GATTACGGAAACGCAATC ((((.((....)).))))
folding enthalpy [1]: -116 kJ/mol
Tm [2]: 37.4 °C

GGTAACCGAAAGGTGACC (((.(((....))).)))
folding enthalpy [1]: -152 kJ/mol
Tm [2]: 55.4 °C

GCGAAAGGAAACTTCCGC (((.(((....))).)))
folding enthalpy [1]: -114 kJ/mol
Tm [2]: 42.5 °C

GTCCTACGAAAGTAAGAC (((.(((....))).)))
folding enthalpy [1]: -114 kJ/mol
Tm [2]: 37 °C

GATCCGTTACCGGATC ((((((....))))))
folding enthalpy [1]: -145 kJ/mol
Tm [2]: 59.5 °C

GATGGACGAAAGTCGATC (((.(((....))).)))
folding enthalpy [1]: -108 kJ/mol
Tm [2]: 49.6 °C

GGTTAAACGAAAGTTACC (((..(((....))))))
folding enthalpy [1]: -60 kJ/mol
Tm [2]: 32 °C

GGACTCGAAAGAGTCTCC ((((((....)))..)))
folding enthalpy [1]: -43.7 kJ/mol
Tm [2]: 53.3 °C

GCGTTTGGAAACAGACGC ((((.((....)).))))
folding enthalpy [1]: -165 kJ/mol
Tm [2]: 52.7 °C

GGAATTGCGAAAGCATCC (((..(((....))))))
folding enthalpy [1]: -37.9 kJ/mol
Tm [2]: 30.3 °C

GGTTGTGCGAAAGCAACC (((..(((....))))))
folding enthalpy [1]: -79.7 kJ/mol
Tm [2]: 42.8 °C

GATCCACATGTGGATC ((((((....))))))
folding enthalpy [1]: -172 kJ/mol
Tm [2]: 62.1 °C

GGCCGAGGAAACTCAGCC (((.(((....))).)))
folding enthalpy [1]: -134 kJ/mol
Tm [2]: 46.4 °C

GCTGCTTCGAAAGAAAGC (((..(((....))))))
folding enthalpy [1]: -75.5 kJ/mol
Tm [2]: 39.6 °C

GCAGAAGGAAACTTCTGC (((((((....)))))))
folding enthalpy [1]: -186 kJ/mol
Tm [2]: 60.7 °C

GCAGTGCGAAAGCCTTGC (((..((....))..)))
folding enthalpy [1]: -63.8 kJ/mol
Tm [2]: 47.6 °C

GTTCGCGAAAGCGGAAAC ((((((....)))..)))
folding enthalpy [1]: -40.8 kJ/mol
Tm [2]: 36.6 °C

GCCTGACGAAAGTCCGGC (((.(((....))).)))
folding enthalpy [1]: -173 kJ/mol
Tm [2]: 56.7 °C

GGTTACGAAAGTACCACC ((((((....)))..)))
folding enthalpy [1]: -60.3 kJ/mol
Tm [2]: 36.6 °C

GCCGACGGAAACGTCGAC (.(((((....))))).)
folding enthalpy [1]: -62.6 kJ/mol
Tm [2]: 55.4 °C

GGATACGAAAGTACCTCC ((((((....)))..)))
folding enthalpy [1]: -83.7 kJ/mol
Tm [2]: 40.1 °C

GCGTCCAACGC ((((...))))
folding enthalpy [1]: -83.5 kJ/mol
Tm [2]: 53.6 °C

GCGGGGGCGAAAGCCCGC (((..(((....))))))
folding enthalpy [1]: -47.7 kJ/mol
Tm [2]: 65.1 °C

GATGAGGGAAACCTTATC (((.(((....))).)))
folding enthalpy [1]: -121 kJ/mol
Tm [2]: 35.7 °C

GATCGTTGAAACGATC ((((((....))))))
folding enthalpy [1]: -164 kJ/mol
Tm [2]: 54.8 °C

GATCTGTTTGCAGATC ((((((....))))))
folding enthalpy [1]: -170 kJ/mol
Tm [2]: 54.8 °C

GTAGAACGAAAGTTTTAC (((.(((....))).)))
folding enthalpy [1]: -128 kJ/mol
Tm [2]: 40.2 °C

GCGGCGCGAAAGCAGCGC (((..((....))..)))
folding enthalpy [1]: -115 kJ/mol
Tm [2]: 68.1 °C

GTAGCGAAAGCTAC (((((....)))))
folding enthalpy [1]: -108 kJ/mol
Tm [2]: 68.7 °C

GATCGTGCCTACGATC ((((((....))))))
folding enthalpy [1]: -144 kJ/mol
Tm [2]: 57.4 °C

GCAGGCGGAAACGCCCGC ((.((((....)))).))
folding enthalpy [1]: -66.1 kJ/mol
Tm [2]: 59.3 °C

GCGTGTGTACGC ((((....))))
folding enthalpy [1]: -108 kJ/mol
Tm [2]: 53.3 °C

GAGTGCGAAAGCAACTC ((((((....))).)))
folding enthalpy [1]: -78.5 kJ/mol
Tm [2]: 59 °C

GGTAGTACGAAAGTAACC (((..(((....))))))
folding enthalpy [1]: -44.6 kJ/mol
Tm [2]: 27.4 °C

GTAAGTCGAAAGACTAC (((.(((....))))))
folding enthalpy [1]: -70.9 kJ/mol
Tm [2]: 39.5 °C

GCTCGGCGAAAGCAAAGC (((..((....))..)))
folding enthalpy [1]: -68.5 kJ/mol
Tm [2]: 37.8 °C

GCCTATGGAAACATAGGC (((((((....)))))))
folding enthalpy [1]: -142 kJ/mol
Tm [2]: 66 °C

GTATAACGAAAGTTTTAC (((.(((....))).)))
folding enthalpy [1]: -87.1 kJ/mol
Tm [2]: 34.7 °C

GATCTAGGGTAGATC ((((((...))))))
folding enthalpy [1]: -95.1 kJ/mol
Tm [2]: 36.7 °C

GATCTCTATGGAGATC ((((((....))))))
folding enthalpy [1]: -179 kJ/mol
Tm [2]: 54.9 °C

GATCTAGGAATAGATC ((((((....))))))
folding enthalpy [1]: -123 kJ/mol
Tm [2]: 42.9 °C

GACAAACGAAAGTTGGTC (((.(((....))).)))
folding enthalpy [1]: -125 kJ/mol
Tm [2]: 49.6 °C

GACCCCCCGAAAGGGGTC (((..(((....))))))
folding enthalpy [1]: -63.8 kJ/mol
Tm [2]: 57.2 °C

GACGCACGAAAGTGAGTC (((.(((....))).)))
folding enthalpy [1]: -167 kJ/mol
Tm [2]: 60 °C

GCAGATCGAAAGATGTGC (((.(((....))).)))
folding enthalpy [1]: -147 kJ/mol
Tm [2]: 53.6 °C

GCAAGTGCGAAAGCATGC (((..(((....))))))
folding enthalpy [1]: -58.5 kJ/mol
Tm [2]: 44.5 °C

GATCGGTACCCCGATC ((((((....))))))
folding enthalpy [1]: -178 kJ/mol
Tm [2]: 54.4 °C

CGGATTCGGAAACGACCG (((..(((....))))))
folding enthalpy [1]: -74.4 kJ/mol
Tm [2]: 35.7 °C

GGGTGCGAAAGCATCCCC ((((((....)))..)))
folding enthalpy [1]: -56.1 kJ/mol
Tm [2]: 64.3 °C

GCGAAGCGAAAGCTCTGC ((..(((....)))..))
folding enthalpy [1]: -33.1 kJ/mol
Tm [2]: 39.7 °C

GAAATGCGAAAGCAGTTC (((.(((....))).)))
folding enthalpy [1]: -140 kJ/mol
Tm [2]: 52.4 °C

GTCACTCGAAAGAGAGAC (((.(((....))).)))
folding enthalpy [1]: -148 kJ/mol
Tm [2]: 50.5 °C

GGTGTACCGAAAGGTACC (((..(((....))))))
folding enthalpy [1]: -40.8 kJ/mol
Tm [2]: 44.7 °C

GAATCAGGAAACTGATTC (((((((....)))))))
folding enthalpy [1]: -178 kJ/mol
Tm [2]: 55.8 °C

GTGACGCGAAAGCGACAC (((.(((....))).)))
folding enthalpy [1]: -142 kJ/mol
Tm [2]: 69.3 °C

GCTCAGCGAAAGCTACGC ((..(((....)))..))
folding enthalpy [1]: -47.7 kJ/mol
Tm [2]: 35 °C

GCCGCTGGAAACGGTGGC (((.(.(....).).)))
folding enthalpy [1]: -188 kJ/mol
Tm [2]: 51.7 °C

GTGGCAGGAAACCACCAC ((((..(....)..))))
folding enthalpy [1]: -94.1 kJ/mol
Tm [2]: 35 °C

GAACCTGGAAACAGATTC (((.(((....))).)))
folding enthalpy [1]: -75 kJ/mol
Tm [2]: 31.9 °C

GTGACTGGAAACAGTTAC ((.((((....)))).))
folding enthalpy [1]: -122 kJ/mol
Tm [2]: 45.5 °C

GCCATGCGAAAGCATAGC ((.((((....)))).))
folding enthalpy [1]: -71 kJ/mol
Tm [2]: 51.6 °C

GATCCGTTCTCGGATC ((((((....))))))
folding enthalpy [1]: -176 kJ/mol
Tm [2]: 60.7 °C

GATGCACGAAAGTGTATC (((.(((....))).)))
folding enthalpy [1]: -133 kJ/mol
Tm [2]: 54.2 °C

GCTGTAGGAAACTACAGC (((((((....)))))))
folding enthalpy [1]: -186 kJ/mol
Tm [2]: 63.3 °C

GGTCGCGAAAGCGACACC ((((((....)))..)))
folding enthalpy [1]: -23.3 kJ/mol
Tm [2]: 60.7 °C

GAAGCTGGAAACAACTTC ((((.((....)).))))
folding enthalpy [1]: -101 kJ/mol
Tm [2]: 34.9 °C

GCTCGTACGAAAGTAAGC (((..(((....))))))
folding enthalpy [1]: -18.7 kJ/mol
Tm [2]: 39.3 °C

GCGTGCCACGC ((((...))))
folding enthalpy [1]: -89.1 kJ/mol
Tm [2]: 57.9 °C

GGAGAGGCGAAAGCCTCC (((..(((....))))))
folding enthalpy [1]: -31 kJ/mol
Tm [2]: 49.5 °C

GATCTTTTTTAAGATC ((((((....))))))
folding enthalpy [1]: -147 kJ/mol
Tm [2]: 45.2 °C

GATCCTTCCAGGATC ((((((...))))))
folding enthalpy [1]: -147 kJ/mol
Tm [2]: 57.2 °C

GATCTGCCGTCAGATC ((((((....))))))
folding enthalpy [1]: -158 kJ/mol
Tm [2]: 50.2 °C

GAGGCCGGAAACGGCTTC ((.((((....)))).))
folding enthalpy [1]: -70.8 kJ/mol
Tm [2]: 55.9 °C

GACTGCGCGAAAGCGGTC (((..(((....))))))
folding enthalpy [1]: -47.5 kJ/mol
Tm [2]: 48 °C

GATCCCATTGGGATC ((((((...))))))
folding enthalpy [1]: -133 kJ/mol
Tm [2]: 65.5 °C

GCGTCCCAACGC ((((....))))
folding enthalpy [1]: -98.2 kJ/mol
Tm [2]: 55.1 °C

GGCTTACGAAAGTACGCC (((.(((....))).)))
folding enthalpy [1]: -201 kJ/mol
Tm [2]: 52.9 °C

GTTCATGGAAACACGAAC ((((.((....)).))))
folding enthalpy [1]: -119 kJ/mol
Tm [2]: 34.4 °C

GGGCTCGAAAGAGATCCC ((((((....)))..)))
folding enthalpy [1]: -79 kJ/mol
Tm [2]: 47.8 °C

GATAGTGGAAACACTACC (.(((((....))))).)
folding enthalpy [1]: -51.9 kJ/mol
Tm [2]: 33.1 °C

GGAGTCGGAAACGACCCC ((.((((....)))).))
folding enthalpy [1]: -63.5 kJ/mol
Tm [2]: 54.4 °C

From the array DNA melting data of Ke et al. (doi:10.1101/2024.01.08.574731)
